Activity calls are given as the source filed them.
Assays:
Staphylococcus aureus [1] = assay: Bactericidal activity against Staphylococcus aureus E19977 assessed as log reduction in cfu at 9 mg/liter after 24 hrs by time-kill study; assay type: functional, organism-based
In short: (§1)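 In vitro kinetic model simulating antibiotic elimination without inoculum change. Exponential-phase E19977 was added at a final 10^6.3 CFU/ml. Starting drug concentration matched the human free peak, with the human half-life simulated. Samples were plated on 5% blood agar at 0, 2, 4, 6, 8, 12 and 24 h, with growth controls in each run. Results are shown as mean and range, n = 2.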

Staphylococcus aureus [2] = assay: Antibacterial activity against Staphylococcus aureus E19977 infected in NMRI mouse assessed as log reduction in intracellular bacterial cfu in peritoneum at 200 mg/kg, sc administered as single dose 2 hrs after infection measured between 4 to 19 hrs; assay type: functional, organism-based; design: dose 200 mg/kg
In short: (§2)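 NMRI mice were infected i.p. and given one or three doses (every 8 h), starting 2 h post-inoculation, at 200 mg/kg or 60 mg/kg, four mice per group. Peritoneal washes were sampled over 19 h of treatment. Total, extracellular and intracellular CFU/ml (lysostaphin separation) were compared with the pretreatment level; mean ± range, n = 2. Untreated controls were sampled only at 6 h of infection.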

Staphylococcus aureus [3] = assay: Bactericidal activity against Staphylococcus aureus E19977 assessed as log reduction in cfu at 2 mg/liter after 24 hrs by time-kill study; assay type: functional, organism-based; in short: as §1
Staphylococcus aureus [4] = assay: Antibacterial activity against Staphylococcus aureus E19977 infected in NMRI mouse assessed as log reduction in bacterial cfu in peritoneum at 60 mg/kg, sc administered as single dose 2 hrs after infection measured after 4 hrs; assay type: functional, organism-based; design: dose 60 mg/kg
In short: (§3)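 NMRI mice were infected i.p. with S. aureus E19977 in 5% mucin. A single dose (60 mg/kg or 10 mg/kg) was given 1, 2 or 3 h after inoculation, four mice per group. Peritoneal wash was sampled after 4 h of treatment and separated into total, extracellular and intracellular counts by lysostaphin/centrifugation. Δlog10 CFU/ml was calculated against vehicle-treated mice infected for the same time (5, 6 or 7 h).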

Staphylococcus aureus [5] = assay: Antibacterial activity against Staphylococcus aureus E19977 infected in NMRI mouse assessed as log reduction in intracellular bacterial cfu in peritoneum at 60 mg/kg, sc administered as single dose 1 hr after infection measured after 4 hrs; assay type: functional, organism-based; design: dose 60 mg/kg; in short: as §3
Staphylococcus aureus [6] = assay: Antibacterial activity against Staphylococcus aureus E19977 infected in NMRI mouse assessed as log reduction in bacterial cfu in peritoneum at 60 mg/kg, sc administered as single dose 1 hr after infection measured after 4 hrs; assay type: functional, organism-based; design: dose 60 mg/kg; in short: as §3
Staphylococcus aureus [7] = assay: Bactericidal activity against Staphylococcus aureus E19977 assessed as log reduction in cfu at 2 mg/liter upto 24 hrs by time-kill study; assay type: functional
In short: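 Clinical bacteremia isolate (penicillin-resistant, methicillin-susceptible). Exponential-phase bacteria were placed in an in vitro kinetic model that simulates drug elimination without changing the inoculum. The starting drug level matched the human free peak serum concentration after a single dose, with simulated human elimination half-life. Samples were taken at 0, 2, 4, 6, 8, 12 and 24 h, with growth controls in each run.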

Staphylococcus aureus [8] = assay: Antibacterial activity against Staphylococcus aureus E19977 infected in NMRI mouse assessed as log reduction in extracellular bacterial cfu in peritoneum at 60 mg/kg, sc administered as single dose 1 hr after infection measured after 4 hrs; assay type: functional, organism-based; design: dose 60 mg/kg; in short: as §3
Staphylococcus aureus [9] = assay: Bactericidal activity against Staphylococcus aureus E19977 assessed as log reduction in cfu at 0.5 mg/liter after 24 hrs by time-kill study; assay type: functional, organism-based; in short: as §1
[10] = Cmax in human at 1000 mg, po; assay type: ADME, organism-based; design: dose 1000 mg, route oral; settings: in vivo
Staphylococcus aureus [11] = assay: Antibacterial activity against Staphylococcus aureus E19977 infected in NMRI mouse assessed as log reduction in extracellular bacterial cfu in peritoneum at 60 mg/kg, sc administered as single dose 3 hrs after infection measured after 4 hrs; assay type: functional, organism-based; design: dose 60 mg/kg; in short: as §3
Staphylococcus aureus [12] = assay: Antibacterial activity against Staphylococcus aureus E19977 infected in NMRI mouse assessed as log reduction in bacterial cfu in peritoneum at 10 to 200 mg/kg, sc administered 2 hrs after infection measured after 4 hrs; assay type: functional, organism-based
In short: (§4)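 Dose–response in i.p.-infected NMRI mice (mucin adjuvant). Single doses of 200, 60, 30, 20 or 10 mg/kg were given 2 h after inoculation, with 4–16 mice per group. Peritoneal wash was sampled 4 h later and split by lysostaphin/centrifugation into total, extra- and intracellular counts, then expressed as Δlog10 CFU/ml against log dose. Vehicle controls were plotted as 0.3 mg/kg. Hill fit (variable slope); static dose interpolated.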

Staphylococcus aureus [13] = assay: Antibacterial activity against Staphylococcus aureus E19977 infected in NMRI mouse assessed as log reduction in extracellular bacterial cfu in peritoneum at 10 to 200 mg/kg, sc administered 2 hrs after infection measured after 4 hrs; assay type: functional, organism-based; in short: as §4
Staphylococcus aureus [14] = assay: Antibacterial activity against Staphylococcus aureus E19977 infected in NMRI mouse assessed as log reduction in bacterial cfu in peritoneum at 60 mg/kg, sc administered as single dose 2 hrs after infection measured within 4 hrs; assay type: functional; settings: route subcutaneous
In short: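 Female NMRI mice were infected i.p. with S. aureus E19977 (10^7.7 CFU/ml, 0.5 ml, 5% mucin). They were treated 2 h post-inoculation with a single 60 mg/kg dose and sampled after 4 h of treatment. Peritoneal-wash CFU were plated on blood agar. Δlog10 CFU/ml was calculated against vehicle-treated controls with the same infection duration.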

Staphylococcus aureus [15] = assay: Antibacterial activity against Staphylococcus aureus E19977 infected in NMRI mouse assessed as log reduction in bacterial cfu in peritoneum at 60 mg/kg, sc administered as single dose 3 hrs after infection measured after 4 hrs; assay type: functional, organism-based; design: dose 60 mg/kg; in short: as §3
Staphylococcus aureus [16] = assay: Antibacterial activity against Staphylococcus aureus E19977 infected in NMRI mouse assessed as log reduction in bacterial cfu in peritoneum at 200 mg/kg, sc administered 2 hrs after infection measured after 4 hrs; assay type: functional, organism-based; design: dose 200 mg/kg; in short: as §4
[17] = Half life in human at 1000 mg, po; assay type: ADME, organism-based; settings: in vivo
Staphylococcus aureus [18] = assay: Antibacterial activity against Staphylococcus aureus E19977 infected in NMRI mouse assessed as log reduction in intracellular bacterial cfu in peritoneum at 10 to 200 mg/kg, sc administered 2 hrs after infection measured after 4 hrs; assay type: functional, organism-based; in short: as §4
Staphylococcus aureus [19] = assay: Antibacterial activity against Staphylococcus aureus E19977 infected in NMRI mouse assessed as log reduction in extracellular bacterial cfu in peritoneum at 60 mg/kg, sc administered as single dose 2 hrs after infection measured after 4 hrs; assay type: functional, organism-based; design: dose 60 mg/kg; in short: as §3
Serum = assay: Protein binding in human serum at 1000 mg, po; assay type: ADME, organism-based; settings: in vivo
Staphylococcus aureus [20] = assay: Antibacterial activity against Staphylococcus aureus E19977 infected in NMRI mouse assessed as log reduction in intracellular bacterial cfu in peritoneum at 60 mg/kg, sc administered as single dose 2 hrs after infection measured after 4 hrs; assay type: functional, organism-based; design: dose 60 mg/kg; in short: as §3
Staphylococcus aureus [21] = assay: Antibacterial activity against Staphylococcus aureus E19977 infected in NMRI mouse assessed as log reduction in extracellular bacterial cfu in peritoneum at 200 mg/kg, sc administered 2 hrs after infection measured after 4 hrs; assay type: functional, organism-based; design: dose 200 mg/kg; in short: as §4
Staphylococcus aureus [22] = assay: Antibacterial activity against Staphylococcus aureus E19977 infected in NMRI mouse assessed as log reduction in intracellular bacterial cfu in peritoneum at 200 mg/kg, sc administered 2 hrs after infection evry 8 hrs as three-dose regimen measured after 19 hrs; assay type: functional, organism-based; design: dose 200 mg/kg; in short: as §2
Staphylococcus aureus [23] = assay: Bactericidal activity against Staphylococcus aureus E19977 assessed as log reduction in cfu at 1.5 mg/liter after 24 hrs by time-kill study; assay type: functional, organism-based; in short: as §1

Cc1onc(-c2c(Cl)cccc2Cl)c1C(=O)N[C@@H]1C(=O)N2[C@@H]1SC(C)(C)[C@@H]2C(=O)O [DICLOXACILLIN]
<1: FC (Staphylococcus aureus [14])
inactive: Activity (Staphylococcus aureus [1]) | Activity (Staphylococcus aureus [2]) | Activity (Staphylococcus aureus [3]) | Activity (Staphylococcus aureus [4]) | Activity (Staphylococcus aureus [9]) | Activity (Staphylococcus aureus [11]) | Activity (Staphylococcus aureus [15]) | Activity (Staphylococcus aureus [19]) | Activity (Staphylococcus aureus [22]) | Activity (Staphylococcus aureus [23])
1 h: half-life [17]
active: Activity (Staphylococcus aureus [5]) | Activity (Staphylococcus aureus [6]) | Activity (Staphylococcus aureus [8]) | Activity (Staphylococcus aureus [12]) Dose-dependent effect | Activity (Staphylococcus aureus [13]) Dose-dependent effect | Activity (Staphylococcus aureus [16]) | Activity (Staphylococcus aureus [18]) Dose-dependent effect | Activity (Staphylococcus aureus [20]) | Activity (Staphylococcus aureus [21])
2: FC (Staphylococcus aureus [7])
30000 ng/mL: Cmax [10]
95%: Activity (Serum)

From ChEMBL document CHEMBL1649157, “Intracellular activity of antibiotics against Staphylococcus aureus in a mouse peritonitis model” (Antimicrob Agents Chemother, 2009)
